# OX1R antag-1 – antagonists of human orexin 1 receptor (OX1R). Orexin/Hypocretin receptor type 1 (Homo sapiens), O43613. OX1R-expressing cells, FRET antagonist read-out. inhibition, % at 6.6 µM. hit rate 1.8% among 330,000. AID 485270, 2010; in the data active = inhibition mostly above about 38%, no sharp cut-off; inactive = mostly below about 40%
# Target sequence (O43613 whole entry, looked up): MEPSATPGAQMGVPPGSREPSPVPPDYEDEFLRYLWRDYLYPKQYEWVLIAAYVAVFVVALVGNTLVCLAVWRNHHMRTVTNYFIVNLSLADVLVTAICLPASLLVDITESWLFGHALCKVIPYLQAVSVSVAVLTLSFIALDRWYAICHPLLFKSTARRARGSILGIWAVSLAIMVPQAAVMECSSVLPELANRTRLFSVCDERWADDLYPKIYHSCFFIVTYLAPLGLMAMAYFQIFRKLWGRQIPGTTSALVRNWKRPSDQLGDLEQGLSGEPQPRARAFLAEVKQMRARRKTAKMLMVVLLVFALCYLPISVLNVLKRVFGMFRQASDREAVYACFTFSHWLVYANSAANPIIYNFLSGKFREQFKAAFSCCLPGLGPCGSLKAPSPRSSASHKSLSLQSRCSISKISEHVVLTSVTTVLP
# CHO parental Ca – ATP-evoked calcium signal inhibitors, parental CHO, primary screen, counter-screen for OX1R antagonist project, cell-based, fluorescence, Fluo-8 calcium dye; hit rate 0.63% among 330,000; AID 463079, 2010; parental CHO-K1, ATP-induced calcium, Fluo-8 fluorescence; inhibition, % at 5.6 µM;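 active = inhibition above that plate's mean sample inhibition plus 3 SD, cut at about 26% in these data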
#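 Material: parental CHO cells / Compound: single nominal dose of 5.6 µM per compound / Signal: Fluo-8 fluorescence / Replicates: singlicate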
# GPR7 antagonist – GPR7 receptor antagonists, primary screen, cell-based, fluorescence, single concentration | GPR7-expressing cells, fluorescence antagonist assay | inhibition, % at 4.4 µM | hit rate 1.1% among 290,000 | Neuropeptides B/W receptor type 1 (Homo sapiens), P48145 | AID 1861, 2009; in the data active = inhibition above about 16%, passing the limit was not always enough;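 note: cells stimulated with the agonist NPW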
# Target sequence (P48145 whole entry, looked up): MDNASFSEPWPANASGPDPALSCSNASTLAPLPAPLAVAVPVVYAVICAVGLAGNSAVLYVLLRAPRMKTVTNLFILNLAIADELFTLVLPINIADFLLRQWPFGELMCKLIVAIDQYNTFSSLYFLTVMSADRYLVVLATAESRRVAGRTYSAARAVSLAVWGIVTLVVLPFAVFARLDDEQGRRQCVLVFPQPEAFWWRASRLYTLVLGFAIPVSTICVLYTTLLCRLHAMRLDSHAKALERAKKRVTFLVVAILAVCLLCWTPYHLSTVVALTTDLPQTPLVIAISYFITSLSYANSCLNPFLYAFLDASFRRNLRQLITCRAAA
# TAAR1 agonist – human TAAR1 agonists, primary screen, Fluo-8 calcium fluorescence, CHO RD-HGA16 cells; activation, % at 3 µM; vehicle wells 0%, saturating PEA agonist 100%; hit rate 0.99% among 360,000; Trace amine-associated receptor 1 (Homo sapiens), Q96RJ0;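 active = activation above the mean activation of all test compounds in the run plus 3 SD, cut at about 38% in these data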
#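 Repeats: no replicates (n 1) | Material: CHO-derived RD-HGA16 cells with stable Gα16 and human TAAR1 | Technique: Kinetic Fluo-8 calcium fluorescence | Schedule: 17-24 h seeding, 75 min 37 °C dye, 30 min RT | Evaluation: % activation from peak over basal fluorescence ratio, DMSO-to-PEA scaled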
# TAAR1 antagonist – human TAAR1 antagonists, primary screen, Fluo-8 calcium fluorescence, CHO RD-HGA16 cells; Trace amine-associated receptor 1 (Homo sapiens), Q96RJ0; antagonist; inhibition, % at 3 µM; hit rate 1.5% among 360,000; AID 624466, 2012;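 active = inhibition above a per-plate cutoff, the mean inhibition of test compounds on that plate plus 3 SD, cut at about 49% in these data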
#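 System: RD-HGA16 CHO cells with stable hTAAR1 and Gα16 | Probe or stimulus: EC80 β-phenethylamine stimulus | Dosing: 3 µM, single point | Times: Dye loading 75 min at 37 °C, then 30 min room temperature | Measured by: Fluo-8 calcium-sensitive fluorescence | Read-out basis: % inhibition of agonist calcium response | Replicates: n of 1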
# OX1R antag-2 – OX1R (HCRTR1) antagonists, primary screen, fluorescence, CHO/OX1R cells, Fluo-8 calcium, orexin A; AID 434989, 2010; Orexin/Hypocretin receptor type 1 (Homo sapiens), O43613; hit rate 0.43% among 330,000; inhibition, % at 5 µM; Fluo-8 calcium fluorescence;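 active = inhibition above its plate's threshold, mean inhibition of all tested compounds on the plate plus 3 SD, cut at about 37% in these data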
# OX1R Ca confirm – OX1R (HCRTR1) antagonists, confirmation, fluorescence, CHO/OX1R cells, Fluo-8 calcium, orexin A. shares compounds with OX1R antag-2. AID 492963, 2010. inhibition, % at 5 µM. hit rate 38% among 1,100. orexin A calcium Fluo-8 fluorescence; in the data active = inhibition above about 29%
# CHO Ca triplic – ATP-evoked calcium inhibition in parental CHO, counter-screen for OX1R antagonist project, cell-based, fluorescence, CHO-K1, triplicate; shares compounds with OX1R antag-2; ATP-induced calcium, Fluo-8 fluorescence; inhibition, % at 5.6 µM; hit rate 9.3% among 1,100;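 active = inhibition above a per-plate limit, the mean inhibition of that plate's test compounds plus 3 SD, cut at about 25% in these data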
# OX1R HTRF confirm – OX1R (HCRTR1) antagonists, confirmation, cell-based, HTRF; AID 492964, 2010; hit rate 49% among 1,800; shares compounds with OX1R antag-1; OX1R-expressing cells, HTRF antagonist assay; inhibition, % at 6.6 µM; in the data active = inhibition above about 55%;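 note: CHO cells expressing OX1R stimulated with orexin A at about EC80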
# CHO-K1 HTRF cnt – signal inhibition in parental CHO-K1 cells, counter-screen for OX1R antagonist project, cell-based, HTRF. hit rate 48% among 1,800. inhibition, % at 6.6 µM. HTRF counterscreen. shares compounds with OX1R antag-1; in the data active = inhibition above about 17%
# Numbers stand for hits; - = inactive; . = no result given. Sampled rows, rich in hits. Any-hit rate of the full collection: about 4.6%.
SMILES,OX1R antag-1,CHO parental Ca,GPR7 antagonist,TAAR1 agonist,TAAR1 antagonist,OX1R antag-2,OX1R Ca confirm,CHO Ca triplic,OX1R HTRF confirm,CHO-K1 HTRF cnt
Cc1cc(C)c2c(=O)n(CC(=O)NCCCN3CCOCC3)sc2n1,-,-,-,.,.,-,.,.,.,.
OC(CN1CCCCC1)Cn1c2ccccc2c2cc(Br)ccc21 (stereo not drawn),-,-,-,-,-,-,-,-,.,.
O=C(Nc1cccc(Cl)c1)c1ccc(F)c(S(=O)(=O)NCc2cccs2)c1,85,-,-,-,-,63,31,-,78,-
Cc1cc(N/N=C/c2ccc(O)c(C)c2O)nc(-c2ccccc2O)n1,63.4,-,-,-,56.6,50.7,39.5,-,-,17.3
O=C(/C=C/c1cccc([N+](=O)[O-])c1)N1CCN(c2ccccc2F)CC1,-,-,-,-,-,-,.,.,.,.
COc1cccc(C(=O)Nc2ccc(-c3nnc(-c4ccco4)o3)cc2)c1,77,-,-,-,-,-,34,-,71,20
COc1ccc(S(=O)(=O)NCC(=O)O)cc1C(=O)NC1CCCCC1,-,-,-,-,-,-,.,.,.,.
O=c1oc(CCCO)cc2ccc(C#Cc3ccsc3)cc12,41.5,-,.,-,-,54.8,-,-,-,-
Cc1ccc(NC(=O)CN2CCCC2c2cccs2)cc1S(=O)(=O)N1CCCCC1 (stereo not drawn),29.5,-,.,-,-,43.3,-,-,-,-
O=C(Nc1ccc2c(c1)OCCO2)c1ccc2ccccc2n1,107.4,-,-,-,-,-,-,-,86.8,-
CC1CC(C)CN(C(=O)CNC(=O)c2sc3ccccc3c2Cl)C1 (stereo not drawn),70,-,.,-,-,55,-,-,83,-
CCOc1ccc(NC(=S)N2CCN(CCN3C(=O)c4cccc5cccc(c45)C3=O)CC2)cc1,-,-,-,-,-,-,.,.,.,.
CC(C)(C)OC(=O)CN1C(=O)C(Sc2n[nH]c(-c3ccccc3)n2)CCc2ccccc21 (stereo not drawn),-,-,-,-,-,-,.,.,.,.
CC(CCc1ccccc1)NC(=O)COC(=O)c1ccc([N+](=O)[O-])cc1 (stereo not drawn),-,-,-,-,-,-,.,.,.,.
CC(=O)Nc1ccc(-c2nnc(SCC(=O)Nc3ccc4c(c3)oc3ccccc34)n2C)cc1,-,-,-,-,-,-,-,-,.,.
O=C(CCCN1C(=O)/C(=C\c2ccco2)SC1=S)Nc1ccc2ccccc2c1,84.9,-,-,-,-,45.1,42.1,-,89.4,-
CN(c1ccccc1)S(=O)(=O)c1cccc(NC(=O)COc2cccc([N+](=O)[O-])c2)c1,33,-,.,-,70,46,-,-,-,-
COCCn1c(=O)[nH]c2cc(C(=O)N3CCN(c4cccc(Cl)c4)CC3)ccc2c1=O,-,-,-,-,-,-,-,-,.,.
COc1ccc2oc(C(=O)OC(C)C(=O)N(C)c3ccccc3)c(C)c2c1 (stereo not drawn),-,-,.,-,-,-,.,.,.,.
COc1ccccc1NC(=O)[C@@H]1CCCN1S(=O)(=O)c1ccc(Cl)cc1,58,-,.,-,-,48,52,-,70,-
O=C(NCc1ccc(F)cc1)C1CCCN(S(=O)(=O)c2cccc3nsnc23)C1 (stereo not drawn),-,-,-,-,-,-,.,.,.,.
Cc1ccc(OC(F)F)c(NC(=O)Nc2cccc(C(F)(F)F)c2)c1,46,-,-,.,.,-,-,-,-,-
CCN(CC)c1ccc(/C=N/NC(=O)c2nnn(-c3nonc3N)c2C(C)C)c(O)c1,96,-,-,-,-,59,-,-,69,-
Cn1c(=O)c2c(nc(N3CCCCC3)n2CC(O)COc2ccccc2)n(C)c1=O (stereo not drawn),-,-,-,-,-,-,.,.,.,.
NS(=O)(=O)c1ccc(CCNC(=O)COC(=O)CCc2c[nH]c3ccccc23)cc1,-,-,.,-,-,-,-,-,.,.
SMILES,OX1R antag-1,CHO parental Ca,GPR7 antagonist,TAAR1 agonist,TAAR1 antagonist,OX1R antag-2,OX1R Ca confirm,CHO Ca triplic,OX1R HTRF confirm,CHO-K1 HTRF cnt
Oc1ccccc1-c1nc(NCC2CCCO2)c2ccccc2n1 (stereo not drawn),97,-,-,-,-,63,44,-,88,-
Cc1cc(NCCCN)nc(-c2ccccc2O)n1,55.2,-,-,-,-,-,-,-,-,-
Cn1nnnc1SCC(=O)N1CCCCC1,-,-,-,-,-,-,.,.,.,.
Cc1ccc(NC(=O)c2cccc(S(=O)(=O)N3CCc4ccccc4C3)c2)nc1,39,-,.,-,-,-,-,-,-,-
CCN(CC(=O)Nc1c(F)cccc1F)C(=O)c1nc2nccc(C)n2n1,-,-,.,-,-,-,.,.,.,.
Cc1cc(=O)[nH]c(SCC(=O)Nc2ccc(Br)cc2)c1C#N,93,-,-,-,-,42,-,-,-,-
Cc1[nH]c(C)c(S(=O)(=O)NCc2ccc(Cl)cc2)c1C(=O)N1CCCC1,-,-,-,-,-,-,.,.,.,.
O=C(Cn1cnc([N+](=O)[O-])c1)NCc1ccc(F)cc1,-,-,-,-,-,-,.,.,.,.
CCOc1ccc(C(=O)Nc2cccc3cccnc23)cc1,81,-,-,-,-,66,29,-,87,-
CC(C)Nc1nc2n(c(=O)n1)CCN2C(C)C,-,-,-,-,-,-,.,.,.,.
Cc1cccn2c(=O)c3cc(C(=O)NCc4ccco4)c(=N)n(C4CCCC4)c3nc12,-,-,-,-,-,-,.,.,.,.
COc1cccc(-c2cc(C(=O)Nc3ccccc3SC)no2)c1,60.5,-,-,-,-,75.7,70.8,-,94.6,-
Cc1cccc(NC(=O)c2ccc(F)c(S(=O)(=O)NCc3ccco3)c2)c1,86,-,-,-,-,58,44,-,75,-
CCN(CC(=O)Nc1c(F)cccc1F)C(=O)c1csc2c1CCCC2,-,-,.,-,-,-,.,.,.,.

# High-throughput results deposited in PubChem by The Scripps Research Institute Molecular Screening Center.
